DNA FID counter: counter-screen for HCV NS3 helicase inhibitors: DNA intercalator displacement; DNA fluorescent intercalator displacement, fluorescence; inhibition, % at 7.9 µM; 0.17% of 290,000 active; in the data active = inhibition above about 37%;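 note: higher means more ethidium bromide displaced from hairpin DNA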
RAD54 branch: inhibitors of human RAD54 branch migration. RAD54 Holliday junction branch migration, FAM/BHQ fluorescence. 0.14% of 360,000 active. AID 602329. inhibition, % at 10.4 µM;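 active = mean normalized replicate activity at least 40 and at least half of replicates scoring 40 or more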;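 note: inhibitors cause a drop in the FAM fluorescence signal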
UBC13 polyUb: human UBC13 polyubiquitination inhibition; AID 485273; inhibition, % at 20 µM; 0.47% of 330,000 active; UBC13 polyubiquitin chain formation, TR-FRET; P61088; in the data active = inhibition above about 45%, passing the limit was not always enough
RAD52 inh: inhibitors of human RAD52 DNA annealing. P43351. recombinant RAD52 DNA annealing, FRET fluorescence. inhibition, % at 18.7 µM. 0.46% of 360,000 active. AID 651710;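 active = every replicate showing at least 50% inhibition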
Neddyl block: inhibitors of human cullin neddylation. 0.58% of 360,000 active. calls only at 25 µM. TR-FRET cullin neddylation, biochemical. P61081+Q13564; in the data active = inhibition above about 36%
Target sequence (P61081 whole entry, looked up): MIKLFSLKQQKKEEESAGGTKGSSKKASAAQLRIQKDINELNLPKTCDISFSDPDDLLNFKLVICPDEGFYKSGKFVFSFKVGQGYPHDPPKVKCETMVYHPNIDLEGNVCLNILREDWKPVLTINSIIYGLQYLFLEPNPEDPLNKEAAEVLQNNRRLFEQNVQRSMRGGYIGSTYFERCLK
Target sequence (Q13564 whole entry, looked up): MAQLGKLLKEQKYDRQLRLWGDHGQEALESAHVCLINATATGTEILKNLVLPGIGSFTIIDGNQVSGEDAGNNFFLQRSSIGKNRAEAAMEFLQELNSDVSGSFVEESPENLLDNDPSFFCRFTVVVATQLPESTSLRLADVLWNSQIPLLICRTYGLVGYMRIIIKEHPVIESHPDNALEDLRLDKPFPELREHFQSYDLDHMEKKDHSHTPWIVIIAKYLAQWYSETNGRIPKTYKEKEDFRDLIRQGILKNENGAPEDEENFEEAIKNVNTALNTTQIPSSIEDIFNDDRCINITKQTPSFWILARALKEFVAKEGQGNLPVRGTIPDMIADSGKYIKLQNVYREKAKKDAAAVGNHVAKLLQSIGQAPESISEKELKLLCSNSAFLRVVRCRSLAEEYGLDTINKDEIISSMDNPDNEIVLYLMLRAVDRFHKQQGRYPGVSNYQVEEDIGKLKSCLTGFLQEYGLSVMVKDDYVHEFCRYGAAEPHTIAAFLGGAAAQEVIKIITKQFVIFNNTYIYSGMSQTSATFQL
Apaf-1 inh: blocks human Apaf-1 apoptosome activity; inhibition, % at 20 µM; O14727; reconstituted apoptosome caspase-3 activity, DEVD-Rh110 fluorescence; 0.71% of 330,000 active; active = inhibition of at least 40% at 20 µM
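Assay system – apoptosome proteins · Medium – Hepes buffer, pH 7.5 · Also added – cytochrome c with DEVD-Rh110 · Timing – 30 min compound preincubation, 50 min activation, room temperature · Detection – Rh110 fluorescence, excitation 480 nm, emission 540 nm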
Hits are given with their value; – = inactive; · = no result given; + = active, no number; ! = repeats disagree. Rows were chosen to be rich in hits. Some 1.6% of all compounds tested hit in one or more screens of this group.

SMILES | DNA FID counter | RAD54 branch | UBC13 polyUb | RAD52 inh | Neddyl block | Apaf-1 inh
C[C@@H]1CN([C@@H](C)CO)C(=O)c2cccc(NC(=O)c3ccncc3)c2O[C@@H]1CN(C)S(=O)(=O)c1ccc(Cl)cc1 | · | – | · | – | · | ·
Cc1ccc(S(=O)(=O)Nc2ccc3c(c2)C(=O)N([C@@H](C)CO)C[C@H](C)[C@@H](CN(C)CC2CCCCC2)OCCCC[C@H](C)O3)cc1 | · | – | · | 54.8 | · | ·
COc1cccc(C(c2nnnn2CS(=O)(=O)c2ccc(C)cc2)N2CCN(C)CC2)c1OC (stereo not given) | 41 | – | – | · | – | –
COc1ccc(NC(=O)N2CCCCN3[C@H](C2)[C@@H](c2ccc(C#Cc4ccccc4)cc2)[C@@H]3CO)cc1 | · | – | · | 81.9 | · | ·
C[C@H](CO)N1C[C@H](C)[C@H](CN(C)Cc2ccc3c(c2)OCO3)Oc2ccc(NC(=O)C3CC3)cc2C1=O | · | – | · | – | · | ·
COc1ccccc1S(=O)(=O)Nc1ccc2c(c1)C(=O)N(C)C[C@@H](OC)[C@@H](C)CN[C@H](C)CO2 | · | – | · | – | · | ·
COc1ccc(C[C@@H]2CN3C(=NC[C@@H]3C)N2C[C@H](C)NC(=O)CCC2CCCCC2)cc1 | – | – | – | – | – | –
Cc1cc(C)c2sc(N(CCCN(C)C)C(=O)c3ccc(S(=O)(=O)N4CCCc5ccccc54)cc3)nc2c1 | · | – | 62.5 | – | – | –
COc1cc(/C=C(\C#N)c2nc(-c3cc4ccccc4oc3=O)cs2)ccc1O | – | · | – | – | – | –
COc1ccc(-n2cc(CNC3CCN(C)CC3)c(-c3cccc(F)c3)n2)cc1 | 42 | · | – | – | · | –
C[C@@H]1CN([C@@H](C)CO)C(=O)c2cc(-c3ccc(F)cc3)cnc2O[C@@H]1CN(C)C(=O)CN(C)C | · | – | · | – | · | ·
COCCNC(=O)c1c(N)n(-c2cccc(C)c2)c2nc3ccccc3nc12 | – | – | – | · | · | –
CN(C)CC#Cc1ccc([C@@H]2[C@@H](CO)N3CCCCN(C(=O)CN(C)C)C[C@H]23)cc1 | · | – | · | 61 | · | ·
CCN(CC)CCNc1nc2cc(OC)c(OC)cc2c2nc(-c3ccccc3)nn12 | – | 106 | – | · | · | –
COc1cc(C2Nc3cccc4cccc(c34)N2)cc(OC)c1OC(C)=O | – | · | – | · | – | 41
C[C@@H]1CN([C@@H](C)CO)S(=O)(=O)c2ccc(Br)cc2O[C@@H]1CN(C)Cc1ccccc1 | · | – | · | – | · | ·
COc1cccc(-c2ccc3c(N)c(C(=O)NC4CC4)sc3n2)c1 | – | · | – | – | + | –
CCN(CC)CCOc1ccc2c(c1)C(=NO)c1cc(OCCN(CC)CC)ccc1-2 | 90.4 | 125.3 | – | · | – | –
CCCC[n+]1c2ccccc2cc2ccccc21 | 38 | – | – | – | – | –
CCN(CC)CCOc1ccc(Br)cc1 | – | – | – | · | – | –
CCCC[n+]1ccn(C2=C([O-])c3ccccc3C(=O)/C2=N\S(=O)(=O)c2ccccc2)c1 | – | – | – | · | – | 59.0
COc1ccc(S(=O)(=O)N(C)C[C@@H]2Oc3ccc(NC(=O)NC(C)C)cc3CC(=O)N([C@@H](C)CO)C[C@@H]2C)cc1 | · | 51 | · | – | · | ·
COc1ccccc1-c1cc2nc(C)c(CCC(=O)NC(C)CCc3ccco3)c(C)n2n1 (stereo not given) | – | – | – | – | + | –
CCC(=O)Nc1nnc(-c2ccncc2)s1 | – | · | – | · | + | –
CC(C)C#Cc1cnc2c(c1)C(=O)N([C@@H](C)CO)C[C@H](C)[C@H](CN(C)C(=O)c1cnccn1)O2 | · | – | · | – | · | ·
SMILES | DNA FID counter | RAD54 branch | UBC13 polyUb | RAD52 inh | Neddyl block | Apaf-1 inh
O=C(O)C(Cc1ccccc1)N1C(=O)/C(=C/C=C/c2ccco2)SC1=S (stereo not given) | – | – | · | – | – | ·
COCCn1c(N)c(C(=O)NCc2cccs2)c2nc3ccccc3nc21 | – | – | – | · | · | 95.2
COc1cccc(S(=O)(=O)Nc2ccc3c(c2)[C@H]2C[C@H](CC(=O)N(C)C)O[C@H](CO)[C@H]2O3)c1 | · | – | · | – | · | ·
CCn1c(CSc2nc3ccccc3[nH]2)nc2cc(C(=O)O)ccc21 | – | – | – | · | + | –
O=C(NCC1CC1)[C@@H]1[C@@H](CO)[C@@H]2Cn3c(ccc(-c4cccnc4)c3=O)[C@H]1N2Cc1nccs1 | · | – | · | – | · | ·
COCCN=C1N[C@@H](c2cccc(C(F)(F)F)c2)C(C(=O)OC)=C(C)N1Cc1ccccc1 | – | – | – | – | – | –
C[C@H](CO)N1C[C@H](C)[C@H](CN(C)Cc2ccncc2)OCCCC[C@H](C)Oc2ccc(NC(=O)CCC(F)(F)F)cc2C1=O | · | – | · | – | · | ·
CN(C)CC#Cc1ccc([C@H]2[C@@H](CO)N3CCCCN(C(=O)CN(C)C)C[C@H]23)cc1 | · | – | · | 87 | · | ·
COc1cc(CN2C[C@@H]3N[C@H](C2)C3c2ccc(-c3ccccc3C)cc2)cc(OC)c1 (stereo not given in full) | · | · | · | 64 | · | ·
CC(C)(C)c1cc[n+](C2=C([O-])c3ccccc3C(=O)/C2=N\S(=O)(=O)c2ccccc2)cc1 | – | – | – | – | – | –
Cc1ccc(S(=O)(=O)N[C@H]2CC[C@H](CCNC(=O)C3CC3)O[C@@H]2CO)cc1 | · | – | · | – | · | ·
C[C@H](CO)N1C[C@H](C)[C@@H](CN(C)Cc2ccccc2)OCCCC[C@H](C)Oc2ccc(NS(=O)(=O)c3ccc(Cl)cc3)cc2C1=O | · | – | · | – | · | ·
COc1ccc(S(=O)(=O)Nc2ccc3c(c2)C(=O)N([C@@H](C)CO)C[C@@H](C)[C@@H](CN(C)Cc2ccc(C(=O)O)cc2)OCCCC[C@H](C)O3)cc1 | · | – | · | – | · | ·
C[C@H]1CCCCO[C@@H](CN(C)Cc2ccc3c(c2)OCO3)[C@@H](C)CN([C@@H](C)CO)C(=O)c2cc(NS(=O)(=O)c3ccc(Cl)cc3)ccc2O1 | · | – | · | 55.0! | · | ·
C[C@@H]1CN([C@@H](C)CO)C(=O)c2cc(NC(=O)c3ccncc3)ccc2O[C@@H](C)CCCCO[C@H]1CN(C)C(=O)Nc1ccc(F)cc1 | · | – | · | – | · | ·
COCc1cc(/C=N\NC(=O)Cc2ccc(OC)cc2)ccc1OC | – | – | – | – | – | –
O=C1C(Cl)=C(NCCc2ccccc2)C(=O)c2ccccc21 | · | – | · | – | – | ·
COc1cccc(/C=C/C(=O)OCC(=O)Nc2cccc(S(=O)(=O)NC3=NCCCCC3)c2)c1 | · | – | – | – | + | –
C/C=C/c1ccc([C@H]2[C@@H](CO)N(CCC(F)(F)F)[C@@H]2CNC(=O)C2CCC2)cc1 | · | · | · | – | · | ·
CC(C)(C)Nc1nc(Cl)nc(NCc2ccccc2)n1 | – | – | – | – | – | –
C[C@H]1CCCCO[C@H](CN(C)C(=O)NC2CCCCC2)[C@@H](C)CN([C@@H](C)CO)C(=O)c2cc(NC(=O)NC3CCCCC3)ccc2O1 | · | – | · | – | · | ·
COc1cccc2cc(-c3nc(-c4cccs4)cs3)c(=O)oc12 | – | – | – | · | + | –
O=C(C[n+]1ccc2ccccc2c1)c1ccccc1 | – | – | – | – | – | –

From PubChem BioAssay
